Most compounds without a hit are left out; they make up all but 2.2% or so of the library.
EBI2 antag = EBI2 (human) antagonism | P32249 | EBI2 beta-arrestin recruitment, luminescence, 7a,25-OHC stimulated | inhibition, % at 5 µM | hit rate 0.81% among 360,000 | AID 651636; in the data active = inhibition above about 38%;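 note: enzyme fragment complementation signal reports receptor beta-arrestin coupling in cells; 0% = agonist plus DMSO wells and 100% = wells without agonist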
APJ antagonist = blocks the human apelin receptor APJ. CHO-K1 APJ beta-arrestin complementation, luminescence. inhibition, % at 20 µM. hit rate 0.32% among 330,000;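 active = inhibition above about 40% at 20 µM, limit read from the data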;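 note: cells challenged with 10 nM apelin-13 agonist together with compound; plate controls were apelin-13 plus DMSO wells for no effect and DMSO wells lacking apelin-13 for full effect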
CXCR6 inh = blocks human CXCR6 beta-arrestin recruitment; hit rate 0.36% among 360,000; inhibition, % at 20 µM; O00574; CHO-K1 PathHunter CXCR6 beta-arrestin, luminescence; AID 602244; in the data active = inhibition above about 34%, passing the limit was not always enough;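 note: antagonist mode with CXCL16 agonist at 10 nM final; 0% = 10 nM CXCL16 with DMSO and 100% = unstimulated wells without agonist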
m5-HT2A agonist = agonists of mouse serotonin 5-HT2A receptor (HTR2A). P35363. CHO-K1 mHTR2A beta-arrestin complementation, luminescence; percent of 30 µM serotonin response. activation, % at 7.6 µM. hit rate 0.66% among 360,000. AID 624169;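 active = activation above a run cutoff, the mean activation of all tested compounds plus 3 SD, cut at about 14% in these data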;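 note: 0% = plate median of compound wells and 100% = 30 µM serotonin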
APJ agonist = APJ receptor agonism; CHO-K1 APJ PathHunter beta-arrestin, luminescence; 0% DMSO wells, 100% apelin; AID 2520; hit rate 0.11% among 330,000; activation, % at 20 µM; P35414;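 active = activation more than six SD over the plate average, tested at 20 µM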;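 note: 0% = DMSO alone and 100% = apelin-13 at 10 nM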
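Assay system: engineered CHO-K1 APJ arrestin reporter cells; Amount: 1000 CHO-K1 reporter cells seeded per well; Dosing: one dose, 20 µM compound, 1% DMSO; Times: compound stimulation 90 min at 25 °C, detection 60 min; Measured by: luminescent beta-gal fragment complementation, chemiluminescent substrate; Read-out: APJ–arrestin association signal; Controls: DMSO vs Apelin-13 10 nM.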
CCR6 antagonist = blocks CCL20-driven beta-arrestin recruitment at human CCR6 | P51684 | CHO-K1 CCR6 PathHunter beta-arrestin, luminescence, CCL20-stimulated | inhibition, % at 20 µM | hit rate 0.49% among 340,000;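 active = compounds whose inhibition of the agonist-driven luminescence signal at 20 µM reaches about 50%, limit read from the data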;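 note: cells stimulated with CCL20 at 14 nM final; plate controls were DMSO with CCL20 for no effect and DMSO without agonist for full effect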
Target sequence (P51684 whole entry, looked up): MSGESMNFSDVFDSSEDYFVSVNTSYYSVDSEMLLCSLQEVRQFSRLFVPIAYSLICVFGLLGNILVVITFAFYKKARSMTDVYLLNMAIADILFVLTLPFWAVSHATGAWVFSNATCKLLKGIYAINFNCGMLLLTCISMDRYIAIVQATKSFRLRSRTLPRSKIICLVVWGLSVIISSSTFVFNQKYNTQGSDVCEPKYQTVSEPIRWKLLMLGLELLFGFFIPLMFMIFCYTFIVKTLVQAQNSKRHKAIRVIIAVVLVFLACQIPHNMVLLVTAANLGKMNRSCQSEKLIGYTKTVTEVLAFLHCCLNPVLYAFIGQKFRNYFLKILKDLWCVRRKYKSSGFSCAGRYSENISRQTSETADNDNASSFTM
APJ ag confirm = APJ receptor agonism confirmation; AID 2764; shares compounds with APJ agonist; CHO-K1 APJ PathHunter beta-arrestin, luminescence; activation, % at 20 µM; hit rate 10% among 310;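 active = activation above 40%, taking the highest of four retests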;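 note: plate controls were DMSO wells for no effect and apelin-13 at 10 nM for full effect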
* = called active by the depositor; · = no result given.

SMILES	EBI2 antag	APJ antagonist	CXCR6 inh	m5-HT2A agonist	APJ agonist	CCR6 antagonist	APJ ag confirm
COc1cccc(Nc2nc(NCC3CCCO3)c3ccccc3n2)c1 (centres undefined)	-14	-12	-8	-11	14*	1	10
CN1CCN(c2cccc3c2S(=O)(=O)N[C@@H](Cc2ccccc2)CO3)CC1	-1	·	7	0	·	·	·
O=C(Nc1ccc(F)c(Cl)c1)c1cc(C2CCCCN2C(=O)c2ccc3c(c2)CCO3)on1 (centres undefined)	1	·	-1	-3	·	·	·
O=C(NC(c1ccccc1)c1cnccn1)C1CCN(CCOc2ccc(Cl)cc2Cl)CC1 (centres undefined)	6	·	12	-1	·	·	·
COc1ccc(-c2cn3c(C)c(C(=O)Nc4cccc(NC(C)=O)c4)sc3n2)cc1	41	-31	-10	6	17*	6	17
O=C1CC(C(=O)Nc2ccc(Cl)cc2[N+](=O)[O-])C2(CCCCC2)O1 (centres undefined)	-9	-12	-8	0	4	57*	·
COc1ccc(-c2nn(-c3ccccc3)cc2/C=N/N2C(=O)CSC2=S)cc1	-10	-62	-12	-7	18*	-9	22
COc1cc(CNCc2ccccc2)cc(Cl)c1OC	4	1	5	4	-2	-12	·
COc1ccc(-c2c(-c3cc(OC)cc(OC)c3)n(C)c3ccc(-c4cnc(OC)nc4)cc23)cc1	20	9	8	3	-4	19	·
COc1cc(OC)c(NC(=O)c2ccccc2F)cc1Cl	7	0	3	-2	-1	13	·
COc1ccc(/C=N/Nc2cc(C)nc3ccc(Br)cc23)cc1	-14	-6	-4	-7	17*	1	37
CCCCCCCCCCCCC/C=C/[C@@H](O)[C@@H](N)CO	10	22	16	0	-5	67*	·
CN1CCc2c(sc(/N=C/c3c[nH]c4ccccc34)c2C#N)C1	0	3	7	0	38*	17	-6
CC1=CC(=O)C(C(C)C)=C/C1=N/OS(=O)(=O)c1ccccc1	-44	-35	-3	0	185*	7	78*
N/C(=N\OC(=O)c1ccc(Br)cc1)c1ccncc1	-11	-24	-13	0	12*	-14	26
O=c1c2ccccc2ncn1Cc1ccc(Cl)c(Cl)c1	-2	-10	2	-4	0	12	·
CC1=C(C(=O)OCc2ccc3c(c2)OCO3)C(c2ccc(F)cc2)NC(=O)N1 (centres undefined)	2	7	4	3	29*	-6	9
COc1cc(C(=O)N2CCCCC2c2cc(C(=O)Nc3ccccc3Cl)no2)cc(OC)c1C (centres undefined)	18	·	11	-1	·	·	·
COc1cccc2c1C(=O)c1c(O)c3c(c(O)c1C2=O)C[C@@](O)(C(C)=O)C[C@@H]3O[C@H]1C[C@H](N)[C@H](O)[C@H](C)O1	-7	·	20	0	·	24	·
CN1CCN(c2ccccc2NC(=O)c2ccc(-c3cccc(Cl)c3)o2)CC1	19	11	-10	-9	-5	55*	·
CCN(CC)CCCNC(=O)c1cc(Cl)c(NC(=O)C2=C(C)OCCS2)cc1OC	-8	14	1	-4	13*	7	30
O=C(Nc1ccccc1N1CCOCC1)c1ccc(Br)o1	7	4	1	8	-4	51*	·
O=[N+]([O-])c1nccn1C1C=CC(O)C(CO)O1 (centres undefined)	0	·	2	-2	·	·	·
c1ccc(COc2ccc(-c3cc4nc(NCCN5CCOCC5)ccn4n3)cc2)cc1	0	·	0	-6	·	·	·
COc1ccc(S(=O)(=O)NC2CC2)cc1-n1cnnn1	-6	-26	-5	2	14*	7	8
SMILES	EBI2 antag	APJ antagonist	CXCR6 inh	m5-HT2A agonist	APJ agonist	CCR6 antagonist	APJ ag confirm
OCCN1CCN(c2ncnc3c2ncn3[C@H]2CN(Cc3cccc(C(F)(F)F)c3)C[C@@H](CO)O2)CC1	-2	·	-5	8	·	·	·
COc1cc(CNC(=O)OCC(C)C)cc(OC)c1OC	-2	4	-4	6	18*	4	6
COc1ccc(OCC(O)CNC(C)c2ccccc2)cc1 (centres undefined)	22	-6	-3	-2	0	-3	·
O=C(NCc1cc(Cl)cc(Cl)c1)c1ccc2sc([C@H]3C[C@H](O)[C@@H](CO)O3)nc2c1	2	·	-4	13	·	·	·
COc1ccc(/C(N)=N/OC(=O)c2ccc(OC)c([N+](=O)[O-])c2)cc1OC	-1	-72	-4	5	18*	-10	34
O=C(N/N=C/c1ccc(-c2ccccc2Cl)o1)c1ccccc1	4	1	-5	-6	-3	10	·
Cc1cccc(C)c1-n1nnnc1C(c1ccnc2ccccc12)N1CCCN(C(=O)OC(C)(C)C)CC1 (centres undefined)	12	·	11	-1	·	·	·
COC1(C)CC2C(CC1OC(=O)c1cc([N+](=O)[O-])cc([N+](=O)[O-])c1)C2(C)C (centres undefined)	5	-52	-12	2	13*	-61	21
O=C(C=Cc1ccccn1)c1ccccc1	-12	·	21	0	·	39	·
Cc1ccc(S(=O)(=O)N2[C@@H](CCO)OC[C@H]2C(C)C)cc1	-7	·	·	2	·	·	·
O=C(Nc1ccc(Cl)c([N+](=O)[O-])c1)ONC1=NCCCCC1	-11	-60	-9	-1	16*	-15	18
CC1=C(C(=O)OCc2ccccc2)C(c2cccc(F)c2)NC(=O)N1 (centres undefined)	0	12	-22	10	19*	-3	8
Cc1c(N2CCCCC2)[nH]c2ccccc12	-4	·	3	6	·	·	·
COc1ccc(C(=O)O/N=C2\C(=O)N(C)c3ccccc32)cc1	40	17	27	3	-2	59*	·
Cc1nn(-c2ccccc2)c(Cl)c1C(=O)N1CCN(c2ncnc3c2cnn3-c2ccccc2)CC1	-67	-39	7	11	18*	-23	30
O=C(Oc1ccc(C(=S)N2CCOCC2)cc1Br)c1cc(Cl)ccc1Cl	54*	2	8	2	-5	37	·
CC(C)(C)CC(=O)Nc1nnc(C(F)(F)F)s1	-3	2	4	3	-2	-2	·
FC(F)(F)c1cc(C(F)(F)F)c2ccc(N/N=C/c3ccccc3)nc2n1	20	-12	-5	0	1	-6	·
COc1ccc2noc3c2c1C(=O)c1ccccc1-3	-21	-35	-2	0	21*	-4	28

Screening data: PubChem BioAssay, several laboratories
